In the library only some 4.1% were active in any assay of this set; here they are far more common.
Mdm2 MdmX PPI: inhibitors of human Mdm2-MdmX association, primary screen, cell-based, luminescence, split luciferase, SaOS-2, uHTS; Protein Mdm4 (Homo sapiens) + E3 ubiquitin-protein ligase Mdm2 (Homo sapiens), …; SaOS-2 split-luciferase Mdm2/MdmX complementation; inhibition, % at 8 µM; actives 3% (n = 330,000);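 active = inhibition of at least 50% at 8 µM in the primary screen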
UPR CHOP act: activators of apoptotic CHOP UPR arm, primary screen, cell-based, CHO-CHOP luciferase reporter, luminescence, uHTS; UPR activation; percent of tunicamycin response over DMSO baseline; activation, % at 10 µM; actives 0.34% (n = 330,000); AID 449763, 2010;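 active = at 10 µM dose, activation of 40% or more, normalized to positive control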
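System: CHO-CHOP luciferase reporter cell line | Buffer or medium: F12 medium containing 10% fetal bovine serum | Doses: One dose, 10 µM in 0.5% DMSO | Times: 6 h compound exposure at 37 °C after overnight seeding | Signal: Luciferase luminescence | Read-out: % activation vs tunicamycin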
Apaf-1 inh: inhibitors of human Apaf-1 apoptosome, primary screen, biochemical, DEVD-Rh110 fluorescence, uHTS | Apoptotic protease-activating factor 1 (Homo sapiens), O14727 | actives 0.71% (n = 330,000) | reconstituted apoptosome caspase-3 activity | inhibition, % at 20 µM; active = inhibition of at least 40% at 20 µM
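Assay system: Apoptosome proteins | Medium: pH 7.5 Hepes buffer with CHAPS, BSA, DTT | Also added: Cytochrome c and DEVD-Rh110 substrate | Times: 30 min plus 50 min, RT | Detection: Rhodamine 110 fluorescence at Ex 480/Em 540 nm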
UPR XBP1 act: activators of adaptive XBP1 UPR arm, primary screen, cell-based, CHO-XBP1 luciferase reporter, luminescence, uHTS | actives 0.33% (n = 330,000) | activation, % at 20 µM | IRE1-XBP1 UPR activation; percent of tunicamycin response, DMSO as zero;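 active = versus positive control, 20 µM dose yields 30% or more activation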
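Material: CHO cell line with stable XBP1 luciferase reporter; schedule: 16-18 h cell attachment at 37 °C, then 6 h compound exposure; signal: glow luminescence from Steady-Glo reagent; medium: serum-containing F12 medium, 10% FBS; benchmarks: tunicamycin 10 µg/mL and vehicle-only wells; read-out: percent activation relative to tunicamycin reference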
UBC13 polyUb: UBC13 polyubiquitin chain formation inhibitors, primary screen, biochemical, TR-FRET, uHTS; Ubiquitin-conjugating enzyme E2 N (Homo sapiens), P61088; actives 0.47% (n = 330,000); inhibition, % at 20 µM; in the data active = inhibition above about 45%, passing the limit was not always enough; inconclusive = no clear call, values can overlap the other calls
Target sequence (P61088 whole entry, looked up): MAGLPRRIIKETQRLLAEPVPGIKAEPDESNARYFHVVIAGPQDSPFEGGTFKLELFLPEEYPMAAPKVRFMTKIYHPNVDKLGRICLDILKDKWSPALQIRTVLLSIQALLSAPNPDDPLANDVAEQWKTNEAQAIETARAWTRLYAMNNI
Casp3 UBC13 ctr: CASP3 inhibitor validation, counterassay for project on UBE2N polyubiquitination blockers, biochemical, one dose | shares compounds with UBC13 polyUb | Recombinant caspase-3, Caspase-Glo 3/7 luminescence, 60 min | inhibition, % at 20 µM | actives 4% (n = 1,400);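 active = mean inhibition across replicates above about 26%, limit read from the data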
Target sequence (P42574 whole entry, looked up): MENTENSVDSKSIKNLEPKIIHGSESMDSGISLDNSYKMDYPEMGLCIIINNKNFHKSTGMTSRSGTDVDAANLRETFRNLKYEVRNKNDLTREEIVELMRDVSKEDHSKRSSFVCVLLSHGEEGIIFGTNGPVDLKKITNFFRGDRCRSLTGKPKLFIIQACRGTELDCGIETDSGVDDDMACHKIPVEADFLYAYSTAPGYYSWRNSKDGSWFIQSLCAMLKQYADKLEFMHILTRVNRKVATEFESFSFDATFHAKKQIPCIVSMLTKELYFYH
UBC13 conf: UBC13 polyubiquitination inhibitors, single-point retest, confirmation, biochemical, TR-FRET, single concentration; shares compounds with UBC13 polyUb; inhibition, % at 10 µM; actives 68% (n = 1,400); AID 488859, 2010; in the data active = inhibition above about 45%; inconclusive = no clear call, values can overlap the other calls
Mdm2 MdmX conf: Mdm2-MdmX complex disruptors, retested hits, confirmation, luminescence, single concentration; shares compounds with Mdm2 MdmX PPI; Mdm2-MdmX binding, luminescent assay; inhibition, % at 8 µM; actives 55% (n = 10,000); in the data active = inhibition above about 40%
Full FLuc ctr: full-length luciferase signal inhibition, confirmation, counter-screen for Mdm2/MdmX interaction inhibitor project, cell-based, single concentration, SaOS-2 | shares compounds with Mdm2 MdmX PPI | SaOS-2 full-length luciferase counterscreen, luminescence | inhibition, % at 8 µM | actives 77% (n = 6,200) | AID 504607, 2011;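 active = mean inhibition at 8 µM reaching about 37%, which flags the compound as non-specific, limit read from the data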;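 note: p53-null SaOS-2 cells with luciferase driven by a doxycycline-inducible promoter; compound on cells about two nights before reading with doxycycline added after day one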
Hits are given with their value; 0 = inactive; ? = inconclusive; - = no result given.

SMILES	Mdm2 MdmX PPI	UPR CHOP act	Apaf-1 inh	UPR XBP1 act	UBC13 polyUb	Casp3 UBC13 ctr	UBC13 conf	Mdm2 MdmX conf	Full FLuc ctr
CC(C)(C)OC(=O)[C@H](Cc1ccccc1)NC(=O)c1[nH]cnc1C(=O)N[C@@H](Cc1ccccc1)C(=O)OCc1ccccc1	0	0	0	0	0	-	-	-	-
COc1ccc(-n2nc3c(N4CCC(C(=O)NCc5ccco5)CC4)nnc(C)c3c2C)cc1	0	0	0	0	0	-	-	-	-
CCCCN(CC)CCNC(=O)c1cc2c(=O)n(CC)c3ccccc3c2s1	73	0	0	0	72	0	91	52	66
COc1ccc2nc3oc(C(=O)NC4CCN(Cc5ccccc5)CC4)cc3cc2c1	98	0	0	0	58	0	0	91	0
N=C1C(c2nc3ccccc3[nH]2)=C(O)CN1NC(=O)COc1cccc(F)c1	0	0	0	0	0	-	-	-	-
CS(=O)(=O)c1ncc(Cl)c(C(=O)Nc2ccc(N3CCOCC3)cc2)n1	88	0	0	0	45	0	0	53	41
COc1ccc(/C=N/N2C(=O)CSC2=S)cc1	0	0	0	0	0	-	-	-	-
COc1ccc2nc(C)cc(N/N=C/c3cccc(OC)c3O)c2c1	100	0	0	0	58	0	111	0	-
CCc1ccc(Nc2n[n+](-c3ccccc3)c(-c3c(Cl)cccc3Cl)s2)cc1	100	0	44	0	46	0	0	96	56
Cc1ccccc1CN1CCN(C(C)C(=O)NNC(=O)c2ccc(F)cc2)CC1 (stereo unspecified)	0	0	0	0	0	-	-	-	-
O=C(O)c1cccc(Nc2nc(-c3ccc([N+](=O)[O-])cc3)nc3ccccc23)c1	0	0	0	0	0	-	-	-	-
O=C(CC(C(=O)O)c1cccc(Cl)c1Cl)c1ccccc1 (stereo unspecified)	0	0	0	0	0	-	-	-	-
CC[C@H](C)[C@@H](CN[C@H](C)CNC)NCCC(c1ccccc1)c1ccccc1	99	0	0	0	55	0	0	93	0
O=C(CCCn1c(=S)[nH]c2ccc(Br)cc2c1=O)NCC1CCCO1 (stereo unspecified)	0	0	0	0	0	-	-	-	-
O=C(c1ccc(S(=O)(=O)N2CCCC2)cc1)N1CCCCC1	0	0	0	0	0	-	-	-	-
C#CCOCCOCCOCCNc1nc(N2CCN(C(=O)CCCCCCCCCCNC(=O)[C@H](CCCCN)n3cc(C)nn3)CC2)nc(N2CCN(C(=O)CCCCCCCCCCNC(=O)[C@@H]([C@H](C)CC)n3cc(CCCCCN)nn3)CC2)n1	100	0	82	0	126	0	128	100	0
CCCCCc1cc(=O)oc2c(C(CCN3CCCCC3)c3cc(OC)c(OC)c(OC)c3)c(OC)cc(OC)c12 (stereo unspecified)	98	0	0	0	81	0	46	46	0
Cc1noc(C)c1NC(=O)Nc1cccc2c1O[C@H](CN(C)S(=O)(=O)c1cn(C)cn1)[C@@H](C)CN([C@H](C)CO)C2=O	0	0	0	0	0	-	-	-	-
Cc1ccc(/C=N/Nc2cccc(C(=O)O)c2)s1	0	0	0	0	0	-	-	-	-
O=C1N=c2ccccc2=C1c1sc(=S)n(NC(=O)c2ccccc2)c1O	0	0	0	0	0	-	-	-	-
CC1(C)CC(=O)C2=C(C1)NC1=C(C(=O)c3ccccc31)C2c1ccc(Cl)cc1 (stereo unspecified)	58	0	0	0	50	0	56	0	-
CC(C)[C@H](NC(=O)c1ccccc1)C(=O)OCC(=O)Nc1ncc(Cl)cc1Cl	0	0	0	0	0	-	-	-	-
CN(C)CCCN(C(=O)c1ccc(C(=O)c2ccccc2)cc1)c1nc2cc3c(cc2s1)OCCO3	53	0	0	0	92	0	112	0	87
O=C1c2cccc3cccc(c23)C(=O)N1CC1CCN(CC(O)COc2ccc3ccccc3c2)CC1 (stereo unspecified)	73	0	0	0	79	0	85	0	52
COc1ccc(/C=C2\Sc3ccc(C(=O)NCCN4CCCCCC4)cc3N(C)C2=O)cc1	0	0	0	0	0	-	-	-	-
SMILES	Mdm2 MdmX PPI	UPR CHOP act	Apaf-1 inh	UPR XBP1 act	UBC13 polyUb	Casp3 UBC13 ctr	UBC13 conf	Mdm2 MdmX conf	Full FLuc ctr
Cc1cccc(NC(=S)N=Nc2c(O)[nH]c3ccccc23)c1	54	0	0	0	60	0	76	0	57
CC(Oc1ccc2c3c(c(=O)oc2c1)CCC3)C(=O)NCCCn1ccnc1 (stereo unspecified)	0	0	0	0	0	-	-	-	-
CCN(CCCNC(=O)c1cc2c(-c3cccc(OC)c3)nn(C)c2s1)Cc1ccccc1	55	0	0	0	49	0	47	0	-
COC(=O)c1sc2nc(SCc3ccccc3C)n(N)c(=O)c2c1C	0	0	0	0	0	-	-	-	-
Cc1nn(CC(=O)NCCCN2CCC(Cc3ccccc3)CC2)c(=O)c2cc(-c3ccccc3)nn12	96	0	0	0	93	0	112	69	41
Cc1[nH]n(-c2ccccc2)c(=O)c1Sc1ccc(Cl)cc1	0	0	0	0	0	-	-	-	-
COC(=O)C1=C(C)N(Cc2ccccc2)C(=NCc2cccc(C(F)(F)F)c2)N[C@H]1c1cccc(F)c1	95	0	0	0	97	0	84	73	40
CCCN(CC(=O)Nc1ccc(F)c(F)c1F)C(=O)CCc1nc2ccccc2c(=O)[nH]1	0	0	0	0	0	-	-	-	-
CCCCCc1cc(=O)oc2c(C(CCN(CC)CC)c3ccc(N(C)C)cc3)c(OC)cc(OC)c12 (stereo unspecified)	90	0	0	0	80	0	0	0	-
Cc1ccc(-c2nn(-c3ccccc3)cc2CSC(=N)N)cc1	52	0	0	0	45	0	48	0	-
CCCc1nnc(NC(=O)c2nc(S(=O)(=O)Cc3cccc(C)c3)ncc2Cl)s1	90	0	0	0	54	0	62	0	0
NC(=O)c1nsc(C(=O)N(c2ccccc2F)C(C(=O)NCc2ccc(F)cc2)c2ccc(O)cc2)c1N (stereo unspecified)	65	0	0	0	47	0	49	63	81
CCc1ccc(O)c(CNCCNCc2cc(CC)ccc2O)c1	72	0	0	0	64	0	0	0	-
O=C(O)c1ccccc1NC(=O)C(Cc1ccccc1)N1C(=O)c2ccccc2C1=O (stereo unspecified)	0	0	0	0	0	-	-	-	-
COc1ccccc1N1CC(C(=O)Nc2nnc(SCC(=O)N3CCOCC3)s2)CC1=O (stereo unspecified)	0	0	0	0	0	-	-	-	-

Compound activity: PubChem, Sanford-Burnham Center for Chemical Genomics
